Test results as given in ChEMBL document CHEMBL1123181 (J Med Chem, 1986).

Assays:
[1] = target: Angiotensin-converting enzyme (Rattus norvegicus) (UniProt P47820); assay: Percentage inactivation of the angiotensin I induced vasopressor response in normotensive conscious rats after po administration at dose 0.3 mg/kg; 15-17; conditions: at 0.3 mg/kg
[2] = target: Angiotensin-converting enzyme (Rattus norvegicus) (UniProt P47820); assay: The time to 50% recovery of the angiotensin I response was measured after po administration at 0.3 mg/kg
[3] = target: T1, Angiotensin-converting enzyme (Oryctolagus cuniculus, UniProt P12822); assay: In vitro inhibition of Angiotensin I converting enzyme activity in rabbit lung; type: tissue-based; conditions: read-out: I50
T1 sequence (P12822 whole entry): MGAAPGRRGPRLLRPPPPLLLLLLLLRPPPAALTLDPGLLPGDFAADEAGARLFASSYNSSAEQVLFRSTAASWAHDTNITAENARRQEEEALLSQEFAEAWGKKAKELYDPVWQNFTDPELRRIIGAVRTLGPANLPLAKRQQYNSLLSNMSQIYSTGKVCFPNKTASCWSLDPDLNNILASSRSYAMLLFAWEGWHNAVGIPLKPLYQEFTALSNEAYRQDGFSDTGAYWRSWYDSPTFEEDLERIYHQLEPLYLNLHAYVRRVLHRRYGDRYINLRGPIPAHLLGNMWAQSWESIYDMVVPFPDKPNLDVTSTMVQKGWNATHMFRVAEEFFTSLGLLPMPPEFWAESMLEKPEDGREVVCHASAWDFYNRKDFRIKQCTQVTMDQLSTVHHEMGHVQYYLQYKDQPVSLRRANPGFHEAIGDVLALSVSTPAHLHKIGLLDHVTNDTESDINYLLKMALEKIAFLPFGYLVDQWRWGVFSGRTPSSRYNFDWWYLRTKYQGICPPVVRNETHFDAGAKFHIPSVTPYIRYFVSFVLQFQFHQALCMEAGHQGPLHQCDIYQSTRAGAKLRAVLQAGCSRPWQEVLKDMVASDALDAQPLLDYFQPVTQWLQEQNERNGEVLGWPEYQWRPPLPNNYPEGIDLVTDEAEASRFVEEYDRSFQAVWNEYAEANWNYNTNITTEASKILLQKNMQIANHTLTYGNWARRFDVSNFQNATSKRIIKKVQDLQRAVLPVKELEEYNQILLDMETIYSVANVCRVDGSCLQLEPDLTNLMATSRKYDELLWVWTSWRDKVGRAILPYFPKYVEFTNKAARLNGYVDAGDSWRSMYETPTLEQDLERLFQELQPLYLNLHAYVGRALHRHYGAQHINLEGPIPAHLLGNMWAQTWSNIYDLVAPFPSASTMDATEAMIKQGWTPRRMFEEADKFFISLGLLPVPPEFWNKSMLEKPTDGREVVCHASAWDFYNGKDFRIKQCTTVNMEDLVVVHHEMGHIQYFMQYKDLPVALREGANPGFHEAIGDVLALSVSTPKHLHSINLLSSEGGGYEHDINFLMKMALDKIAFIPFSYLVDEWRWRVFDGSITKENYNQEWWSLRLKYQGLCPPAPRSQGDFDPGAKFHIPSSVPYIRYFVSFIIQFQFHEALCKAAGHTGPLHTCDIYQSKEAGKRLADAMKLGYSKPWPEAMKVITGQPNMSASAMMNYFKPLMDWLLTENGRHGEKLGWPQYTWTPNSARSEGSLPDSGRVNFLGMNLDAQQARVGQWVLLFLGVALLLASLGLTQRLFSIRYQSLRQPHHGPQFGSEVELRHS

[4] = target: Angiotensin-converting enzyme (Rattus norvegicus) (UniProt P47820); assay: The time to 50% recovery of the angiotensin I response was measured after po administration at 1.5 mg/kg
[5] = target: Angiotensin-converting enzyme (Rattus norvegicus) (UniProt P47820); assay: Percentage inactivation of the angiotensin I induced vasopressor response in normotensive conscious rats after po administration at dose 1.5 mg/kg; 17-24; conditions: at 1.5 mg/kg
[6] = target: T1, Angiotensin-converting enzyme; assay: Inhibition of the activity of rabbit lung Angiotensin I converting enzyme
In short: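 Rabbit lung acetone-powder ACE, crude and dialyzed. Enzyme was added to substrate ± inhibitor and the reaction stopped with HCl after 10 min. Hippuric acid was extracted into AcOEt and read at 228 nm.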

[7] = target: Angiotensin-converting enzyme (Rattus norvegicus) (UniProt P47820); assay: Percentage inactivation of the angiotensin I induced vasopressor response in normotensive conscious rats after po administration at dose 0.15 mg/kg; 24-49
[8] = target: T1, Angiotensin-converting enzyme; assay: In vitro inhibition of Angiotensin I converting enzyme activity at pH 8.5 in rabbit lung; type: tissue-based; conditions: read-out: I50
[9] = target: Angiotensin-converting enzyme (Rattus norvegicus) (UniProt P47820); assay: The time to 50% recovery of the angiotensin I response was measured after po administration at 0.15 mg/kg; 10-30
[10] = target: Angiotensin-converting enzyme (Rattus norvegicus) (UniProt P47820); assay: Percentage inactivation of the angiotensin I induced vasopressor response in normotensive conscious rats after po administration at dose 1.50 mg/kg; 73-79
[11] = target: Angiotensin-converting enzyme (Rattus norvegicus) (UniProt P47820); assay: The time to 50% recovery of the angiotensin I response was measured after po administration at 1.5 mg/kg; 30-50
[12] = target: Angiotensin-converting enzyme (Rattus norvegicus) (UniProt P47820); assay: Percentage inactivation of the angiotensin I induced vasopressor response in normotensive conscious rats after po administration at dose 1.5 mg/kg; 0-29
[13] = target: Angiotensin-converting enzyme (Rattus norvegicus) (UniProt P47820); assay: The time to 50% recovery of the angiotensin I response was measured after po administration at 1.5 mg/kg; 0-30
[14] = target: Angiotensin-converting enzyme (Rattus norvegicus) (UniProt P47820); assay: Percentage inactivation of the angiotensin I induced vasopressor response in normotensive conscious rats after po administration at dose 1.5 mg/kg; 20-34
[15] = target: Angiotensin-converting enzyme (Rattus norvegicus) (UniProt P47820); assay: Percentage inactivation of the angiotensin I induced vasopressor response in normotensive conscious rats after po administration at dose 1.5 mg/kg; 14-16
[16] = target: Angiotensin-converting enzyme (Rattus norvegicus) (UniProt P47820); assay: The time to 50% recovery of the angiotensin I response was measured after po administration at 1.5 mg/kg; 10-60
Rattus norvegicus [17] = assay: Maximum percent change in mean arterial pressure by the compound over control after po administration at 30 mg/kg dosage; type: functional, Artery
In short: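 Spontaneously hypertensive rats kept on a sodium-deficient diet received the agent orally. Value = maximum % change in mean arterial pressure over control. Duration = time outside a control area, defined as the means ±2 SD of arterial pressure and heart rate readings from 45 control rats.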

[18] = target: Angiotensin-converting enzyme (Rattus norvegicus) (UniProt P47820); assay: The time to 50% recovery of the angiotensin I response was measured after po administration at 1.5 mg/kg; 20-80
[19] = target: Angiotensin-converting enzyme (Rattus norvegicus) (UniProt P47820); assay: Percentage inactivation of the angiotensin I induced vasopressor response in normotensive conscious rats after po administration at dose 1.5 mg/kg; 43-64
[20] = target: Angiotensin-converting enzyme (Rattus norvegicus) (UniProt P47820); assay: Percentage inactivation of the angiotensin I induced vasopressor response in normotensive conscious rats after po administration at dose 0.15 mg/kg; 64-100
[21] = target: Angiotensin-converting enzyme (Rattus norvegicus) (UniProt P47820); assay: The time to 50% recovery of the angiotensin I response was measured after po administration at 0.15 mg/kg; 30-100
[22] = target: Angiotensin-converting enzyme (Rattus norvegicus) (UniProt P47820); assay: Percentage inactivation of the angiotensin I induced vasopressor response in normotensive conscious rats after po administration at dose 0.058 mg/kg; 65-70
Rattus norvegicus [23] = assay: Time taken by the compound to change arterial pressure outside the control area at a dose of 30mg/kg, po; type: functional, Artery
[24] = target: Angiotensin-converting enzyme (Rattus norvegicus) (UniProt P47820); assay: The time to 50% recovery of the angiotensin I response was measured after po administration at 0.30 mg/kg
[25] = target: Angiotensin-converting enzyme (Rattus norvegicus) (UniProt P47820); assay: Percentage inactivation of the angiotensin I induced vasopressor response in normotensive conscious rats after po administration at dose 0.08 mg/kg; 80-85
[26] = target: Angiotensin-converting enzyme (Rattus norvegicus) (UniProt P47820); assay: Percentage inactivation of the angiotensin I induced vasopressor response in normotensive conscious rats after po administration at dose 1.5 mg/kg; 14-21
[27] = target: Angiotensin-converting enzyme (Rattus norvegicus) (UniProt P47820); assay: The time to 50% recovery of the angiotensin I response was measured after po administration at 1.5 mg/kg; 20-50
[28] = target: Angiotensin-converting enzyme (Rattus norvegicus) (UniProt P47820); assay: The time to 50% recovery of the angiotensin I response was measured after po administration at 0.15 mg/kg; 60-140
[29] = target: Angiotensin-converting enzyme (Rattus norvegicus) (UniProt P47820); assay: Percentage inactivation of the angiotensin I induced vasopressor response in normotensive conscious rats after po administration at dose 0.15 mg/kg; 85-96
[30] = target: Angiotensin-converting enzyme (Rattus norvegicus) (UniProt P47820); assay: Percentage inactivation of the angiotensin I induced vasopressor response in normotensive conscious rats after po administration at dose 1.5 mg/kg; 3-5

Chain of Angiotensin-converting enzyme (Rattus norvegicus) (P47820 whole entry, looked up): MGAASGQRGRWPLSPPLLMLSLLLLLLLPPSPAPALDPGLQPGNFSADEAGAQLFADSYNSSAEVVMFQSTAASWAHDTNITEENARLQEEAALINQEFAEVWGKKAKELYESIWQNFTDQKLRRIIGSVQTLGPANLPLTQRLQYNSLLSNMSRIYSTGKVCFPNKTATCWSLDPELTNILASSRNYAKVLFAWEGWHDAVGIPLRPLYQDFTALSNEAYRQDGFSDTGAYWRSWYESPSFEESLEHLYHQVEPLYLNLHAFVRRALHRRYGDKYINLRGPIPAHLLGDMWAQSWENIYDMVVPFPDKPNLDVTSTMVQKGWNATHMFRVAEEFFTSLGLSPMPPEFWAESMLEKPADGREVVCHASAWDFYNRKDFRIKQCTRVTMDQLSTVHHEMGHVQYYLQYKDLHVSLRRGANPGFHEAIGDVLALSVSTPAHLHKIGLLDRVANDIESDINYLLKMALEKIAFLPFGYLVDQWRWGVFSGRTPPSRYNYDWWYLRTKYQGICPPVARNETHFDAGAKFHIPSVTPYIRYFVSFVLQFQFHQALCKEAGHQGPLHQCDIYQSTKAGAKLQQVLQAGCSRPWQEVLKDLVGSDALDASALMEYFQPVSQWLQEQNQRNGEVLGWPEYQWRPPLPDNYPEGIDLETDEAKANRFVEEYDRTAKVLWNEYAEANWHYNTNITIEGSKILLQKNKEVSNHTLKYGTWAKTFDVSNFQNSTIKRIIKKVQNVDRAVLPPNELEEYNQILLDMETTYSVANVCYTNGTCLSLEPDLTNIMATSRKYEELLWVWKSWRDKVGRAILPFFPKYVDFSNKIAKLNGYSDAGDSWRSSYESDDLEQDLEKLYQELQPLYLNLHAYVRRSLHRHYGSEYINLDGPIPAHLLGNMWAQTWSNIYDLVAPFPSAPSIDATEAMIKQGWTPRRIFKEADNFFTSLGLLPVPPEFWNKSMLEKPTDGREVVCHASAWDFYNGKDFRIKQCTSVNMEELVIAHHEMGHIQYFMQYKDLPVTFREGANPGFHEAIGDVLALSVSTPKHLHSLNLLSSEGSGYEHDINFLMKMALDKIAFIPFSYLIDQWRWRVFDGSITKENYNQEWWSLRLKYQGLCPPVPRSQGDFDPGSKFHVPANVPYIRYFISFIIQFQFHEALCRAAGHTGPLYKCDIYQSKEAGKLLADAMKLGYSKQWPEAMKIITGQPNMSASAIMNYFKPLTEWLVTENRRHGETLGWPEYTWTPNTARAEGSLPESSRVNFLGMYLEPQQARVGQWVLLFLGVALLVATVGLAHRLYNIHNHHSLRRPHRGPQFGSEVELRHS

| Compound | IC50 [3] [nM] | IC50 [6] [nM] | IC50 [8] [nM] | other results |
| --- | --- | --- | --- | --- |
| C[C@H]1CSC(=O)[C@@H]2Cc3ccccc3CN2C1=O (mixture of isomers) | – | – | – | inhibition [1]: 15%; Duration [2]: 10 min |
| CC1SC(=O)[C@@H]2CCCN2C1=O (stereo not given in full) | 33000 | – | – | Duration [4]: 10 min; inhibition [5]: 17% |
| CC(S)C(=O)N1CSC[C@H]1C(=O)O (stereo in doubt; 37b(R,R)) | – | 10000 | – | – |
| CC1SC(=O)CN(C2CCCC2)C1=O (stereo not given) | 150 | – | 57 | inhibition [7]: 24%; Duration [9]: 10 min; inhibition [10]: 73%; Duration [11]: 30 min |
| CC1CSC(=O)C2N(C1=O)C(C)(C)SC2(C)C (stereo not given) | 50000 | – | 15000 | inhibition [12]: 0%; Duration [13]: 0 min |
| CC1SC(=O)C(C)(C)N(C2CCCC2)C1=O (stereo not given) | 90000 | – | – | Duration [4]: 20 min; inhibition [14]: 20% |
| CC(S)C(=O)N(C1CCCC1)C(C)C(=O)O (stereo not given) | – | 6800 | – | – |
| CC(S)C(=O)N1C(C(=O)O)C(C)(C)SC1(C)C (stereo not given) | – | 21000 | – | – |
| CC(=O)SC(C)C(=O)N(C1CCCC1)C(C)C(=O)O (stereo not given) | – | 6800 | – | – |
| CC(=O)SC(C)C(=O)N1C(C(=O)O)C(C)(C)SC1(C)C (stereo not given) | – | > 100000 | – | – |
| CC(=O)SC(C)C(=O)N(CC(=O)O)c1ccc(C)cc1 (stereo not given) | – | 180 | – | – |
| CC(=O)SC(C)C(=O)N(C1CCCC1)C(C)(C)C(=O)O (stereo not given) | – | 95000 | – | – |
| CC(S)C(=O)N1CSC[C@H]1C(=O)O (stereo in doubt; 37b(S,R)) | – | 140 | – | – |
| C[C@@H]1SC(=O)[C@@]2(C)Cc3ccccc3CN2C1=O | > 100000 | – | > 100000 | inhibition [15]: 14%; Duration [16]: 10 min |
| C[C@H](CS)C(=O)N1CCC[C@H]1C(=O)O [CAPTOPRIL] | – | – | – | MAP (Rattus norvegicus [17]): -30% |
| CC1CSC(=O)[C@@H]2CSCN2C1=O (stereo not given in full) | 47 | – | 58 | Duration [18]: 20 min; inhibition [19]: 43% |

| Compound | IC50 [3] [nM] | IC50 [6] [nM] | IC50 [8] [nM] | other results |
| --- | --- | --- | --- | --- |
| C[C@@H]1CSC(=O)[C@@H]2CCCN2C1=O | 26 | – | 17 | inhibition [20]: 64%; Duration [21]: 30 min |
| C[C@H](CSC(=O)C(C)(C)C)C(=O)N(CC(=O)O)C1CCCC1 [PIVOPRIL] | – | – | 17 | MAP (Rattus norvegicus [17]): -30%; Duration [2]: 60 min; inhibition [22]: 50%; Duration (Rattus norvegicus [23]): >24 h |
| CC(=O)SC(C)C(=O)N(CC(=O)O)C1CCCC1 (stereo not given) | – | 510 | – | – |
| CC(=O)S[C@@H](C)C(=O)N1CSC[C@H]1C(=O)O | – | 1700 | – | – |
| CCOC(=O)[C@H](CCc1ccccc1)N[C@@H](C)C(=O)N1CCC[C@H]1C(=O)O | – | – | – | Duration [24]: 210 min; MAP (Rattus norvegicus [17]): -38%; inhibition [25]: 50%; Duration (Rattus norvegicus [23]): >24 h |
| CC1CSC(=O)[C@@H]2Cc3ccccc3CN2C1=O (stereo not given in full) | 18 | – | 45 | – |
| Cc1ccc(N(CC(=O)O)C(=O)C(C)S)cc1 (stereo not given) | – | 26 | – | – |
| CC(=O)S[C@H](C)C(=O)N1CSC[C@H]1C(=O)O | – | 37000 | – | – |
| CC1SC(=O)CNC1=O (stereo not given) | 1900 | – | 1900 | – |
| CC(S)C(=O)N(CC(=O)O)C1CCCC1 (stereo not given) | – | 57 | – | – |
| CC1SC(=O)C2N(C1=O)C(C)(C)SC2(C)C (stereo not given) | > 100000 | – | 21000 | inhibition [26]: 14%; Duration [27]: 20 min |
| CC1CSC(=O)CN(C2CC3CCC2C3)C1=O (stereo not given) | 12 | – | 25 | Duration [28]: 60 min; inhibition [29]: 85% |
| CC1SC(=O)C(C)N(C2CCCC2)C1=O (stereo not given) | 27000 | – | 6800 | inhibition [30]: 3% |
| CC(=O)SC(C)C(=O)N1Cc2ccccc2CC1(C)C(=O)O (stereo not given) | – | > 100000 | – | – |
| C[C@H]1CSC(=O)[C@@H]2Cc3ccccc3CN2C1=O | 800 | – | – | – |
